Publication PMC3158287 (Nature chemical biology, 2011)
Peptide text beside a SMILES is read from it. * marks the point of attachment. Cbz = O=C(OCc1ccccc1)*

How the values were obtained:
[1] = target: T1, OSBP (Homo sapiens, UniProt P22059); test: OSBP protein levels by western blotting; type: cell-based; conditions: HCT-116 cells; 25-OHC 10 μM
T1 sequence (P22059 1-807): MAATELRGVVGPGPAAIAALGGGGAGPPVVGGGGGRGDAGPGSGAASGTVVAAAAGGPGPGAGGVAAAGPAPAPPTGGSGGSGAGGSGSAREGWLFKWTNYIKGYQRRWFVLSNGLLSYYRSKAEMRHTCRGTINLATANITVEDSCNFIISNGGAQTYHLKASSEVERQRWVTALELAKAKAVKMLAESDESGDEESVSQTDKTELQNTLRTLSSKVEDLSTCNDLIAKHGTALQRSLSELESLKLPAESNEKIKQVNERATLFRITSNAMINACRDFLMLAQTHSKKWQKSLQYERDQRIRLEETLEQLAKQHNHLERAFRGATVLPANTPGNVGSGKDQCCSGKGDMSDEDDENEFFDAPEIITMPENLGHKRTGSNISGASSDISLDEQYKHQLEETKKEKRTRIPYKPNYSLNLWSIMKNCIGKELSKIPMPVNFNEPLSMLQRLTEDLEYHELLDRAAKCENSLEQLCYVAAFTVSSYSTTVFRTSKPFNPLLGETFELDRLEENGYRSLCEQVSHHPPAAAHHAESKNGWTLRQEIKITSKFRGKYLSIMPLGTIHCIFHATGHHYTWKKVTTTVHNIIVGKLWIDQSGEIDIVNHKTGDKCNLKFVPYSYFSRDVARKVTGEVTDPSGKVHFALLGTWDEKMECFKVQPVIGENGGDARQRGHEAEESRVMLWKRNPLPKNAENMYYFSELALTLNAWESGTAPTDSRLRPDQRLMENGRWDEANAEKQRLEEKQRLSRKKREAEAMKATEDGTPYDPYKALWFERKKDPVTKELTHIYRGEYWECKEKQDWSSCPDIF
In short: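 HCT-116 cells were treated with test compound at 50 nM or 10 nM over a time course including 24 h. Some samples also received proteasome inhibitor MG-132 or lactacystin. OSBP was measured by western blotting with polyclonal rabbit anti-OSBP (N-terminus) antibody. Data are n = 3, compared with vehicle-treated cells by two-tailed Student's t-test.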

[2] = system: HCT-116 cells; test: Suppression of antiproliferative activity by 25-OHC coadministration; type: cell-based, human; conditions: HCT-116 and HeLa cell lines
In short: (§1)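 HCT-116 p21+/+ and p21−/− cells were seeded in 96-well plates and rested 24 h. A time-zero plate was read with CellTiter-Blue (resazurin) after 90 min at 37 °C, fluorescence 544 nm ex / 590 nm em. Serially diluted test compound was added as 4× solution. Viability was re-read at 48 h and GI50 derived. For coadministration, 10 μM 25-OHC was added with test compound at 250 nM or 10 nM.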

[3] = system: HCT-116 p21^−/− cells; test: Cell viability assay, HCT-116 p21-/-; type: cell-based, human; conditions: GI50 after 48 h
In short: as §1

[4] = target: T1, OSBP; test: OSBP localization by immunofluorescence microscopy, HCT-116; type: cell-based; conditions: HCT-116 cells, 4 h; 5 μM schweinfurthin A, 10 nM OSW-1, 20 nM cephalostatin 1
In short: (§2)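 Cells on coverslips were grown 72 h, then given test compound or vehicle (4 h for HCT-116). They were fixed 10 min in 3.7% formaldehyde/PBS and permeabilised 5 min in 0.5% Triton X-100. Blocking used Image-iT FX, then 1% BSA/PBS. Rabbit anti-OSBP (N-terminus) and mouse anti-p230 were applied overnight at 4 °C, then Alexa Fluor secondaries for 60 min with Hoechst 33258. Imaging was by confocal microscopy.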

[5] = system: human cancer cell lines; conditions: cited from earlier work
[6] = target: T2, ORP4L-Myc-His (Homo sapiens, UniProt Q969R2); test: [3H]25-OHC charcoal-dextran binding assay, ORP4L-Myc-His
T2 sequence (Q969R2 1-916): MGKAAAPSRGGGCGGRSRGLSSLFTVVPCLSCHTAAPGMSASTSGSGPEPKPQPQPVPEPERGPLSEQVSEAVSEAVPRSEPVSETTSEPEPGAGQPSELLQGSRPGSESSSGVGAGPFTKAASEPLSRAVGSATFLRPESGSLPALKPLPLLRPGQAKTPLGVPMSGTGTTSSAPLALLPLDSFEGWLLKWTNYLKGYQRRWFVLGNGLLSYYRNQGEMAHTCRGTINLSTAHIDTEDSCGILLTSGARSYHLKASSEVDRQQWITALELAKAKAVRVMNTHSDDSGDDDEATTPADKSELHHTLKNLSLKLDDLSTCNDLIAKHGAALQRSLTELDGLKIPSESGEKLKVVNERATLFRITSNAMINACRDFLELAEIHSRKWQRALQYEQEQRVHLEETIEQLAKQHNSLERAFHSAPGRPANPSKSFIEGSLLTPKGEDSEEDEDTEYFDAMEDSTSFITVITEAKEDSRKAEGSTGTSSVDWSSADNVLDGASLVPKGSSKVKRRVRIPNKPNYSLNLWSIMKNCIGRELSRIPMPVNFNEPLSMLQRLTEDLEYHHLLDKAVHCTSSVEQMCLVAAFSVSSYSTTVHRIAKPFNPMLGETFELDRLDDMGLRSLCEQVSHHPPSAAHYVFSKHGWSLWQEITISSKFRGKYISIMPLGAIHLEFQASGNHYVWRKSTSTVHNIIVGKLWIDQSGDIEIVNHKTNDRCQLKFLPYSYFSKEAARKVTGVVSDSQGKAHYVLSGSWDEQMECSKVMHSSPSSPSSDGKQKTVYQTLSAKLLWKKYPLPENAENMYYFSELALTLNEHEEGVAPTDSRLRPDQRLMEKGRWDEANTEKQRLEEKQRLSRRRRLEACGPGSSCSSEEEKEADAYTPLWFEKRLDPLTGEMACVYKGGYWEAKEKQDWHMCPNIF

[7] = target: T3, OSBP-Myc-His (Homo sapiens, UniProt P22059); test: [3H]25-OHC charcoal-dextran binding assay, wild-type OSBP-Myc-His
T3 sequence (P22059 1-807): T1 sequence (P22059 1-807)

[8] = target: T1, OSBP; test: OSBP localization by immunofluorescence microscopy, A549; type: cell-based; conditions: A549 cells
In short: as §2

[9] = system: HCT-116 p21^−/− cells stably transfected with shOSBP or shNT; test: OSBP shRNA knockdown and dose-shift experiment; type: cell-based, human; conditions: 72 h
In short: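 HCT-116 p21−/− cells were stably transfected with OSBP-targeting or nontargeting shRNA in the pSIREN-RetroQ vector. […] Values are mean ± s.d. of 3–4 experiments, compared with shNT cells by two-tailed Student's t-test.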

[10] = system: sphingomyelin biosynthesis in CHO-K1 cells; test: Sphingomyelin biosynthesis, [3H]serine pulse labeling, CHO-K1; type: cell-based, Chinese hamster
[11] = system: HeLa cells overexpressing wild-type OSBP; test: Overexpression-viability assay, wild-type OSBP-Myc-His; type: cell-based, human; conditions: 48 h, versus lacZ
[12] = system: HeLa cells overexpressing ORP4L; test: Overexpression-viability assay, ORP4L-Myc-His; type: cell-based, human; conditions: 48 h, versus lacZ

## CC(C)C[C@@H](C=O)NC(=O)[C@H](CC(C)C)NC(=O)[C@H](CC(C)C)NC(=O)OCc1ccccc1 [MG-132, reference compound] (Cbz-Leu-Leu-Leu-aldehyde)
[1]
  Effect on OSBP levels (compound alone): did not affect OSBP concentrations

## C[C@H]1CCC/C=C/[C@@H]2C[C@H](O)C[C@H]2[C@H](O)/C=C/C(=O)O1 [brefeldin A, reference compound]
[2]
  Effect of 25-OHC coadministration on antiproliferative activity: did not affect

## CC(=O)N[C@@H](CSC(=O)[C@]1([C@@H](O)C(C)C)NC(=O)[C@H](C)[C@@H]1O)C(=O)O [lactacystin, reference compound]
[1]
  Effect on OSBP levels (compound alone): did not affect OSBP concentrations

## CC1C2C(CC3C4CCC5Cc6nc7c(nc6CC5(C)C4CC(O)C32C)CC2CC(O)C3C4=CC5OC6(CCC(C)(O)CO6)C(C)C5(O)C4(C)C(O)CC3C2(C)C7)OC12CCC(C)(C)O2 (stereo not shown) [ritterazine B]
[3]
  p21^−/− selectivity of growth inhibition (HCT-116 p21^−/− versus wild-type): selectively growth-inhibitory
[4]
  OSBP localization: This effect was also observed
[5]
  GI50 (half-maximal inhibitory concentration): nanomolar range
[6]
  Ki: > 360 nM
[7]
  Ki: 28 ± 4 nM

## COc1cc(/C=C/c2cc(O)c(C/C=C(\C)CCC=C(C)C)c(O)c2)cc2c1O[C@]1(C)C[C@@H](O)[C@@H](O)C(C)(C)[C@H]1C2 [schweinfurthin B]
[8]
  OSBP localization: perinuclear OSBP staining similar to that seen with 25-OHC
[5]
  GI50 (half-maximal inhibitory concentration): nanomolar range

## CC(=O)O[C@H]1C(=O)[C@@]2(C)[C@H]([C@H](OC(=O)c3ccccc3)[C@]3(O)C[C@H](OC(=O)[C@H](O)[C@@H](NC(=O)c4ccccc4)c4ccccc4)C(C)=C1C3(C)C)[C@]1(OC(C)=O)CO[C@@H]1C[C@@H]2O [taxol, reference compound]
[2]
  Effect of 25-OHC coadministration on antiproliferative activity: did not affect
[9]
  Sensitization by OSBP shRNA knockdown (GI50 shift shOSBP vs shNT): not affected
[10]
  Inhibition of sphingomyelin biosynthesis (control cytotoxic / ER stress agents): did not occur
[11]
  Desensitization factor by OSBP overexpression (relative GI30): not affected
[12]
  Desensitization factor by ORP4L overexpression (relative GI30): not affected

## C/C=C(/C)C(=O)O[C@H]1C(C)=C2[C@H]([C@@H]1OC(=O)CCCCCCC)[C@@](C)(OC(C)=O)C[C@H](OC(=O)CCC)[C@@]1(O)[C@H]2OC(=O)[C@@]1(C)O [thapsigargin]
[10]
  Inhibition of sphingomyelin biosynthesis (control cytotoxic / ER stress agents): did not occur
